The values that follow come from ChEMBL document CHEMBL3804821, “Design and synthesis of some novel 4-Chloro-N-(4-(1-(2-(2-cyanoacetyl)hydrazono)ethyl)phenyl) benzenesulfonamide derivatives as anticancer and radiosensitizing agents” (Eur J Med Chem, 2016).

In assay [1] the test system is HepG2. In words: Cytotoxicity against human HepG2 cells assessed as surviving fraction at 12.5 uM after 48 hrs by SRB assay relative to control. The format is functional. The gist of the method: (§1)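 Cells seeded at 10^4/well and allowed to attach for 24 h. Compounds dissolved in DMSO, diluted with saline, and added at 12.5, 25, 50 and 100 µM in triplicate wells. Exposure 48 h, 37 °C, 5% CO2. Cells then TCA-fixed and stained 30 min with 0.4% SRB in 1% acetic acid, washed four times with 1% acetic acid, and dye recovered in Tris-EDTA. Absorbance read and surviving fraction plotted against concentration to obtain IC50.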

The subject of assay [2] is HepG2. The assay is described as follows: Cytotoxicity against human HepG2 cells assessed as surviving fraction at 25 uM after 48 hrs by SRB assay relative to control. The format is functional. In a few lines:
as §1
(In general: In SRB staining, fixed cells bind dye roughly in proportion to their protein.)

The subject of assay [3] is HepG2. The assay is described as follows: Cytotoxicity against human HepG2 cells assessed as surviving fraction at 50 uM after 48 hrs by SRB assay relative to control. The class given is functional. In a few lines: as §1
Assay [4] concerns HepG2. The assay is described as follows: Cytotoxicity against human HepG2 cells assessed as surviving fraction at 100 uM after 48 hrs by SRB assay relative to control. The class given is functional. The gist of the method:
as §1

Assay [5] concerns HepG2. The assay is described as follows: Cytotoxicity against human HepG2 cells assessed as cell viability after 48 hrs by SRB assay. The format is functional, cell-based. The settings on record: HepG2, 48 h. The gist of the method: as §1
In assay [6] the test system is HepG2. The assay is described as follows: Cytotoxicity against human HepG2 cells assessed as surviving fraction at 12.5 uM treated for 2 hrs followed by gamma irradiation of 8 Gy with dosage rate of 0.758 rad/sec for 17.73 mins measured after 48 hrs by SRB assay relative to control. The format is functional. The gist of the method: (§2)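 Cells seeded at 10^4/well for 24 h, then given compound at 12.5, 25, 50 or 100 µM. After 2 h, a single 8 Gy γ-ray dose was delivered (0.758 rad/sec, 17.73 min). Cells fixed 48 h after irradiation and stained with 0.4% SRB in 1% acetic acid, read at 570 nm. Surviving fraction reported as mean ± standard error and analysed by 1-way ANOVA; IC50 taken from the survival curve.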

The subject of assay [7] is HepG2. The assay is described as follows: Cytotoxicity against human HepG2 cells assessed as surviving fraction at 25 uM treated for 2 hrs followed by gamma irradiation of 8 Gy with dosage rate of 0.758 rad/sec for 17.73 mins measured after 48 hrs by SRB assay relative to control. The format is functional. The gist of the method:
as §2

In assay [8] the test system is HepG2. In words: Cytotoxicity against human HepG2 cells assessed as surviving fraction at 50 uM treated for 2 hrs followed by gamma irradiation of 8 Gy with dosage rate of 0.758 rad/sec for 17.73 mins measured after 48 hrs by SRB assay relative to control. The class given is functional. In a few lines:
as §2

The subject of assay [9] is HepG2. In words: Cytotoxicity against human HepG2 cells assessed as surviving fraction at 100 uM treated for 2 hrs followed by gamma irradiation of 8 Gy with dosage rate of 0.758 rad/sec for 17.73 mins measured after 48 hrs by SRB assay relative to control. The class given is functional. The gist of the method:
as §2

The subject of assay [10] is HepG2. In words: Cytotoxicity against human HepG2 cells assessed as cell viability treated for 2 hrs followed by gamma irradiation of 8 Gy with dosage rate of 0.758 rad/sec for 17.73 mins measured after 48 hrs by SRB assay. The settings on record: HepG2, light or radiation study. The format is functional, cell-based. In a few lines:
as §2

The subject of assay [11] is HepG2. In words: Potency index, ratio of doxorubicin IC50 to compound IC50 for human HepG2 cells. The class given is functional.

For `CCOC(=O)c1c(-c2ccc(N(C)C)cc2)c(C#N)c(=O)n(/N=C(\C)c2ccc(NS(=O)(=O)c3ccc(Cl)cc3)cc2)c1N`, the Ratio in the assay with HepG2 [1] turned out to be 0.653; in the assay with HepG2 [2] it was 0.432; in the assay with HepG2 [3] it was 0.396; with HepG2 [4] it was 0.196. Moreover, the IC50 – broadly, the point on the concentration scale where inhibition reaches its midpoint – in the assay on HepG2 [5] was found to be 21 µM.
On to `CCOC(=O)c1c(-c2ccco2)c(C#N)c(=O)n(/N=C(\C)c2ccc(NS(=O)(=O)c3ccc(Cl)cc3)cc2)c1N`, for which the Ratio came to 0.413 with HepG2 [1]; 0.367 with HepG2 [2]; 0.37 with HepG2 [3]; 0.342 in the assay on HepG2 [4]; 0.32 with HepG2 [6]; 0.22 in the assay with HepG2 [7]. For the same molecule, the Ratio with HepG2 [8] and in the assay on HepG2 [9] was 0.1 in each case. The values for the IC50 with HepG2 [5] and in the assay on HepG2 [10] were 10.3 µM and 8.8 µM, respectively.
Turning to `CCOC(=O)c1c(-c2ccc(Cl)cc2)c(C#N)c(=O)n(/N=C(\C)c2ccc(NS(=O)(=O)c3ccc(Cl)cc3)cc2)c1N`, the Ratio in the assay on HepG2 [1] was 0.555; in the assay on HepG2 [2] it was 0.463; in the assay on HepG2 [3] it was 0.394; in the assay on HepG2 [4] it was 0.314. The IC50 in the assay with HepG2 [5] was 20.2 µM.
The like results for `CCOC(=O)c1c(-c2ccccc2)c(C#N)c(=O)n(/N=C(\C)c2ccc(NS(=O)(=O)c3ccc(Cl)cc3)cc2)c1N` were, in that order, 0.617, 0.287, 0.212, 0.179 and 16.8 µM.
The like results for `CCOC(=O)c1c(-c2ccc3c(c2)OCO3)c(C#N)c(=O)n(/N=C(\C)c2ccc(NS(=O)(=O)c3ccc(Cl)cc3)cc2)c1N` were, in that order, 0.691, 0.606, 0.373, 0.134 and 37 µM.
The like results for `C/C(=N\NC(=O)C(C#N)C(=S)S)c1ccc(NS(=O)(=O)c2ccc(Cl)cc2)cc1` (stereo not given) were, in that order, 0.542, 0.448, 0.387, 0.248 and 17.5 µM.
For the molecule `CCOC(=O)c1c(-c2cccc([N+](=O)[O-])c2)c(C#N)c(=O)n(/N=C(\C)c2ccc(NS(=O)(=O)c3ccc(Cl)cc3)cc2)c1N`, the Ratio was determined as 0.661 with HepG2 [1], 0.524 in the assay on HepG2 [2], 0.381 with HepG2 [3] and 0.298 in the assay on HepG2 [4]. Also, the half-maximal inhibitory concentration (IC50) with HepG2 [5] was found to be 29.7 µM.
The like results for `CCOC(=O)c1c(-c2ccc(OC)cc2)c(C#N)c(=O)n(/N=C(\C)c2ccc(NS(=O)(=O)c3ccc(Cl)cc3)cc2)c1N` were, in that order, 0.651, 0.637, 0.613, 0.147 and 61.7 µM.
For `CCOC(=O)c1c(/C=C/c2ccccc2)c(C#N)c(=O)n(/N=C(\C)c2ccc(NS(=O)(=O)c3ccc(Cl)cc3)cc2)c1N` the same measures were 0.414, 0.336, 0.275, 0.114 and 10.7 µM.
For `CSC(SC)=C(C#N)C(=O)N/N=C(\C)c1ccc(NS(=O)(=O)c2ccc(Cl)cc2)cc1` the same measures were 0.579, 0.44, 0.329, 0.266 and 19.4 µM.
As for `CCOC(=O)c1c(-c2ccccc2OC)c(C#N)c(=O)n(/N=C(\C)c2ccc(NS(=O)(=O)c3ccc(Cl)cc3)cc2)c1N`, the Ratio in the assay with HepG2 [1] is reported as 0.489; with HepG2 [2], 0.129; in the assay on HepG2 [3], 0.105; in the assay with HepG2 [4], 0.087. Moreover, in the assay on HepG2 [5], the IC50 stood at 11.4 µM.
The like results for `CCOC(=O)c1c(-c2ccccc2Cl)c(C#N)c(=O)n(/N=C(\C)c2ccc(NS(=O)(=O)c3ccc(Cl)cc3)cc2)c1N` were, in that order, 0.488, 0.545, 0.342, 0.192 and 11.4 µM.
As for `C/C(=N\NC(=O)CC#N)c1ccc(NS(=O)(=O)c2ccc(Cl)cc2)cc1`, the Ratio was 0.18 with HepG2 [1]; 0.159 with HepG2 [2]; 0.078 in the assay with HepG2 [3]; 0.064 in the assay on HepG2 [4]; 0.26 with HepG2 [6]; 0.25 in the assay with HepG2 [7]. Moreover, the Ratio is 0.12 in the assay on HepG2 [8] and 0.11 in the assay with HepG2 [9]. The figures for the half-inhibitory concentration (IC50) with HepG2 [5] and with HepG2 [10] were 8 µM and 6.5 µM, respectively. For the same molecule, the “Ratio IC50” value with HepG2 [11] was 4.
With `CCOC(=O)c1c(-c2ccc([N+](=O)[O-])cc2)c(C#N)c(=O)n(/N=C(\C)c2ccc(NS(=O)(=O)c3ccc(Cl)cc3)cc2)c1N`, the Ratio turned out to be 0.713 with HepG2 [1], 0.586 in the assay with HepG2 [2], 0.483 in the assay on HepG2 [3] and 0.212 in the assay on HepG2 [4]. In the assay with HepG2 [5], the IC50 turned out to be 41.1 µM.
Regarding `CCO/C=C(\C#N)C(=O)N/N=C(\C)c1ccc(NS(=O)(=O)c2ccc(Cl)cc2)cc1`, the Ratio in the assay with HepG2 [1] is listed as 0.556; with HepG2 [2] it was 0.406; in the assay with HepG2 [3], 0.228; in the assay with HepG2 [4] it was 0.222. For the same molecule, the concentration for half-maximal inhibition (IC50) with HepG2 [5] turned out to be 16.8 µM.
Regarding `CCOC(=O)c1c(-c2ccc(C)cc2)c(C#N)c(=O)n(/N=C(\C)c2ccc(NS(=O)(=O)c3ccc(Cl)cc3)cc2)c1N`, the Ratio was determined as 0.264 with HepG2 [1]; 0.25 in the assay on HepG2 [2]; 0.214 in the assay with HepG2 [3]; 0.107 in the assay with HepG2 [4]; 0.18 with HepG2 [6]; 0.15 in the assay with HepG2 [7]. Further, the Ratio with HepG2 [8] is reported as 0.12; with HepG2 [9], 0.11. Further, the IC50 in the assay with HepG2 [5] was 8.38 µM; with HepG2 [10] it was 7.3 µM.
With `C/C(=N\NC(=O)/C(C#N)=C/N(C)C)c1ccc(NS(=O)(=O)c2ccc(Cl)cc2)cc1`, the Ratio came to 0.642 in the assay on HepG2 [1], 0.386 in the assay with HepG2 [2], 0.311 in the assay on HepG2 [3] and 0.281 in the assay on HepG2 [4]. The IC50 in the assay with HepG2 [5] came out at 19.4 µM.
With `COc1cccc2c1C(=O)c1c(O)c3c(c(O)c1C2=O)C[C@@](O)(C(=O)CO)C[C@@H]3O[C@H]1C[C@H](N)[C@H](O)[C@H](C)O1` [DOXORUBICIN], the Ratio in the assay with HepG2 [1] was 0.551; in the assay on HepG2 [2], 0.48; with HepG2 [3], 0.139; in the assay with HepG2 [4], 0.13.
